Data as given in ChEMBL document CHEMBL1155259, “Synthesis and multidrug resistance reversal activity of dihydroptychantol A and its novel derivatives” (2009).

Experiments:
KB = test: Cytotoxicity against human KB cells at 10 uM after 48 hrs by MTT assay; format: functional
How it was run: (§1)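 Cells grown in RPMI 1640 with 10% FBS at 37 °C, 5% CO₂ until roughly 50–70% confluent, then cultured in 24-well plates and exposed to vehicle (DMSO) or test compound alone at 10 μM for 48 h. Percent growth inhibition measured by MTT assay; three replicates per treatment, assay repeated at least thrice.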

[1] = Cytotoxicity against adriamycin-resistant human K562/A02 cells at 10 uM after 48 hrs by MTT assay; format: functional; conditions: K562/A02, 48 h; how it was run: as §1
[2] = Cytotoxicity against vincristine-resistant human KB/VCR cells at 10 uM after 48 hrs by MTT assay; format: functional; how it was run: as §1
KB/VCR = test: Reversal of P-gp-mediated multidrug resistance in human KB/VCR cells assessed as reversal factor, ratio of vincristine ID50 without drug to vincristine ID50 with drug at 10 uM after 48 hrs by MTT assay; format: cell-based
How it was run: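 KB/VCR cells in RPMI 1640 with 10% FBS (37 °C, 5% CO₂) seeded at 6 × 10⁴/ml in 24-well plates. They were co-treated with a range of vincristine concentrations, with or without test compound at 10 μM, and viability read by MTT. Vincristine ID₅₀ was derived relative to untreated cells (100%). RF = ID₅₀ of vincristine alone / ID₅₀ with compound. Triplicates, repeated at least thrice.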

K562 = test: Cytotoxicity against human K562 cells at 10 uM after 48 hrs by MTT assay; format: functional; conditions: K562, 48 h; how it was run: as §1

Compound	inhibition at 10 µM (KB)	inhibition at 10 µM [1]	inhibition at 10 µM [2]	Ratio (KB/VCR)	inhibition at 10 µM (K562)
COc1ccc2c(c1)CCc1ccc(OC)c(c1)Oc1ccc(cc1)-c1nc(NN)sc1-c1cccc(c1)O2	0%	18.8%	0%	10.6	32.1%
Nc1nc2c(s1)-c1cccc(c1)Oc1ccc(O)cc1CCc1ccc(O)c(c1)Oc1ccc-2cc1	0%	10.1%	0%	13.8	11.6%
COc1ccc2c(c1)CCc1ccc(OC)c(c1)Oc1ccc(cc1)-c1nc(N)sc1-c1cccc(c1)O2	0%	26.8%	0%	12.3	58.7%
NNc1nc2c(s1)-c1cccc(c1)Oc1ccc(O)cc1CCc1ccc(O)c(c1)Oc1ccc-2cc1	51.1%	13.7%	19.4%	–	37.1%
COc1ccc2c(c1)CCc1ccc(OC)c(c1)Oc1ccc(cc1)C(O)C(Br)c1cccc(c1)O2 (centres undefined)	2.82%	11.9%	0%	10.5	38.5%
